Assay results from ChEMBL document CHEMBL1240482, “Synthesis and antiproliferative evaluation of certain indeno[1,2-c]quinoline derivatives. Part 2” (J Med Chem, 2010).
Activity calls are given as the source filed them. No cut-off for these calls is given here.

Assays:
[1] = test system: Detroit 551; assay: Selectivity index, ratio of IC50 for human Detroit 551 cells to IC50 for human BT-483 cells; assay type: functional
[2] = test system: Detroit 551; assay: Selectivity index, ratio of IC50 for human Detroit 551 cells to IC50 for human PC3 cells; assay type: functional
[3] = biological target: T1, DNA topoisomerase 1 (Homo sapiens, UniProt P11387); assay: Inhibition of human topoisomerase 1 assessed as decrease in pBR322 mobility on agarose gel by electrophoresis
T1 sequence (P11387 whole entry): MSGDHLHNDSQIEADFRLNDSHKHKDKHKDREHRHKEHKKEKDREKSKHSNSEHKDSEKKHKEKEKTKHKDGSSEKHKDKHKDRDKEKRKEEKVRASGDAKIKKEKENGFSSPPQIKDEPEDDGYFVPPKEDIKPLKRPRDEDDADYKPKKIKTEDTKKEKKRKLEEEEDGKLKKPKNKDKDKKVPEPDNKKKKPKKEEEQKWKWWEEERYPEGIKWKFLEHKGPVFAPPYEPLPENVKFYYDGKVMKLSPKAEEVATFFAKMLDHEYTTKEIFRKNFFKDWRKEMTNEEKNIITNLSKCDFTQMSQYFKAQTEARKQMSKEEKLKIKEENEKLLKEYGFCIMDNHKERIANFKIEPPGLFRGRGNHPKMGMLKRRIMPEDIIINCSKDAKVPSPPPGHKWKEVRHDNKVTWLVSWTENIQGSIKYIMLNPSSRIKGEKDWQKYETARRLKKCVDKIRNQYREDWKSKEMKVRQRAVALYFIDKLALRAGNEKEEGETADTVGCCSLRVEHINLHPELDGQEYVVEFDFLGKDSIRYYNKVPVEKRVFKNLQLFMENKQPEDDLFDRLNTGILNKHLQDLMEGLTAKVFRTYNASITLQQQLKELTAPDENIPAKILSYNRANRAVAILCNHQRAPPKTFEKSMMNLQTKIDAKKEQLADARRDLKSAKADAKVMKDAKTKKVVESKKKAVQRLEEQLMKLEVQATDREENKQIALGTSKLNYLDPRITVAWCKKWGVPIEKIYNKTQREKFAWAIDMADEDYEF
Procedure, shortened: (§1)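 Enzyme preincubated with compound before DNA addition; reaction run 30 min at 37 °C and stopped with SDS. Products resolved on 1% agarose, stained with ethidium bromide, quantified by densitometry.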

[4] = test system: HeLa; assay: Selectivity index, ratio of IC50 for human Detroit 551 cells to IC50 for human HeLa cells; assay type: functional
[5] = Cytotoxicity against human SKHep cells after 48 hrs by MTT assay; assay type: functional
Procedure, shortened: (§2)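 Cells grown in DMEM with 10% FBS at 37 °C and 5% CO2, seeded at 5 × 10^3 per well and allowed 24 h before drug. Serial dilutions from DMSO stocks applied for 48 h. MTT (2 mg/mL in PBS) added for 2 h, formazan dissolved in DMSO, absorbance read at 570 nm. GI50 interpolated by linear regression from at least three points in the 20-80% range; three independent experiments.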

[6] = test system: PC-3; assay: Cytotoxicity against human PC3 cells after 48 hrs by MTT assay; assay type: functional; settings: PC-3, 48 h; procedure, shortened: as §2
[7] = Cytotoxicity against human Detroit 551 cells after 48 hrs by MTT assay; assay type: cell-based; procedure, shortened: as §2
[8] = biological target: T2, DNA topoisomerase 1 (Homo sapiens) (UniProt P11387); assay: Inhibition of human topoisomerase 1 assessed as decrease in pBR322 mobility on agarose gel at 10 uM by electrophoresis; procedure, shortened: as §1
T2 sequence (whole entry): T1 sequence (P11387 whole entry)

[9] = test system: SAS; assay: Selectivity index, ratio of IC50 for human Detroit 551 cells to IC50 for human SAS cells; assay type: functional
[10] = test system: HeLa; assay: Cytotoxicity against human HeLa cells after 48 hrs by MTT assay; assay type: functional; procedure, shortened: as §2
[11] = test system: A549; assay: Cytotoxicity against human A549 cells after 48 hrs by MTT assay; assay type: functional; settings: A549, 48 h; procedure, shortened: as §2
[12] = Cytotoxicity against human BT-483 cells after 48 hrs by MTT assay; assay type: functional; settings: BT-483, 48 h; procedure, shortened: as §2
[13] = test system: Detroit 551; assay: Selectivity index, ratio of IC50 for human Detroit 551 cells to IC50 for human A549 cells; assay type: functional
[14] = Inhibition of human topoisomerase 2 assessed as decrease in pBR322 mobility on agarose gel by electrophoresis; procedure, shortened: as §1
[15] = species on record: Homo sapiens; assay: Inhibition of human topoisomerase 2 assessed as decrease in pBR322 mobility on agarose gel at 10 uM by electrophoresis; procedure, shortened: as §1
[16] = test system: Nucleic Acid; assay: Binding affinity to pBR322; assay type: nucleic-acid assay; settings: Escherichia coli
[17] = test system: SAS; assay: Cytotoxicity against human SAS cells after 48 hrs by MTT assay; assay type: functional; procedure, shortened: as §2
[18] = test system: Detroit 551; assay: Selectivity index, ratio of IC50 for human Detroit 551 cells to IC50 for human SKHep cells; assay type: functional

| SMILES | RatioGI50 [1] | RatioGI50 [2] | IC50 [3] [µM] | RatioGI50 [4] | GI50 [5] [µM] | GI50 [6] [µM] | GI50 at 48 h [7] [µM] | inhibition [8] [%] | RatioGI50 [9] | GI50 ([10]; read-out: GI50) [µM] | GI50 ([10]; read-out: pGI50 (converted)) [µM] | GI50 [11] [µM] | GI50 [12] [µM] | RatioGI50 [13] | IC50 [14] [µM] | inhibition [15] [%] | Activity [16] | GI50 [17] [µM] | RatioGI50 [18] |
| --- | --- | --- | --- | --- | --- | --- | --- | --- | --- | --- | --- | --- | --- | --- | --- | --- | --- | --- | --- |
| COc1ccc2c(c1)/C(=N\OCCN1CCCCC1)c1c-2cnc2ccccc12 | 1.22 | 0.99 | 16.5 | 2.36 | 5.26 | 6.38 | 6.3 | 28 | 0.88 | 2.67 | 2.69 | 8.48 | 5.17 | 0.74 | 10.1 | 50 | Active | 7.18 | 1.2 |
| COc1ccc2c(c1)/C(=N\OCCCN(C)C)c1c-2cnc2ccccc12 | 3.71 | 0.61 | 40 | 3.11 | 1.07 | 5.65 | 3.45 | 5 | 0.57 | 1.11 | 1.12 | 1.83 | 0.93 | 1.89 | 13.2 | 75 |  | 6.1 | 3.22 |
| COc1ccc2c(c1)/C(=N\OCCN1CCOCC1)c1c-2cnc2ccccc12 |  |  | > 100 |  | 20.8 | 7.81 |  | 0 |  | 16.9 | 17 | 28.2 | 10.2 |  | > 100 | 0 |  | 15.7 |  |
| COc1ccc2c(c1)/C(=N\OCCN(C)C)c1c-2c(O)nc2ccccc12 | 2.38 | 1.8 | 7.4 | 41.74 | 2.56 | 5.34 | 9.6 | 73 | 8.73 | 0.23 | 0.229 | 1 | 4.04 | 9.6 | 10.2 | 46 | Active | 1.1 | 3.75 |
| COc1ccc2c(c1)/C(=N\OCCN(C)C)c1c-2c(N2CCNCC2)nc2ccccc12 | 2.47 | 0.59 | 8.5 | 2.96 |  |  | 2.72 | 56 | 0.43 |  | 0.912 |  | 1.1 | 3.83 | 4.87 | 75 | Active |  | 0.9 |
| COc1ccc2c(c1)/C(=N\O)c1c-2c(N2CCNCC2)nc2ccccc12 |  |  |  |  |  |  |  |  |  |  | 2.34 |  |  |  |  |  |  |  |  |
| COc1ccc2c(c1)/C(=N\OCCN1CCOCC1)c1c-2c(N2CCNCC2)nc2ccccc12 | 0.69 | 0.4 | 13 | 3.33 | 0.98 | 6.47 | 2.6 | 40 | 0.38 | 0.78 | 0.776 | 2.2 | 3.75 | 1.18 | 5.97 | 100 |  | 6.93 | 2.65 |
| COc1ccc2c(c1)/C(=N\OCCCN(C)C)c1c-2c(N2CCNCC2)nc2ccccc12 | 2.02 | 0.52 | 6.6 | 7.49 |  |  | 2.77 | 70 | 0.56 |  | 0.372 |  | 1.37 | 7.29 | 4.05 | 88 | Active |  | 0.94 |
| COc1ccc2c(c1)/C(=N\OCCN1CCCCC1)c1c-2c(=O)[nH]c2ccccc12 |  |  | > 100 |  |  |  | 7.5 |  |  |  |  |  |  |  |  |  |  |  |  |
| COc1ccc2c(c1)/C(=N\OCCN1CCCCC1)c1c-2c(O)nc2ccccc12 | 4.72 | 1.31 |  | 8.93 | 4.28 | 5.74 |  | 0 | 1.39 | 0.84 | 0.832 | 6.95 | 1.59 | 1.08 | > 100 | 0 | Active | 5.39 | 1.75 |
